Assay results from ChEMBL document CHEMBL4699629, “N-Hydroxyformamide LpxC inhibitors, their in vivo efficacy in a mouse Escherichia coli infection model, and their safety in a rat hemodynamic assay” (Bioorg Med Chem, 2020).
In brackets after ≈: the same amount, converted by molar mass.

Tests used:
[1] = biological target: T1, UDP-3-O-acyl-N-acetylglucosamine deacetylase (Pseudomonas aeruginosa (strain ATCC 15692 / PAO1 / 1C / PRS 101 / LMG12228), UniProt P47205); assay: Displacement of fluorescent ligand from Pseudomonas aeruginosa LpxC measured after 30 mins by fluorescence anisotrophy assay
T1 sequence (P47205 whole entry): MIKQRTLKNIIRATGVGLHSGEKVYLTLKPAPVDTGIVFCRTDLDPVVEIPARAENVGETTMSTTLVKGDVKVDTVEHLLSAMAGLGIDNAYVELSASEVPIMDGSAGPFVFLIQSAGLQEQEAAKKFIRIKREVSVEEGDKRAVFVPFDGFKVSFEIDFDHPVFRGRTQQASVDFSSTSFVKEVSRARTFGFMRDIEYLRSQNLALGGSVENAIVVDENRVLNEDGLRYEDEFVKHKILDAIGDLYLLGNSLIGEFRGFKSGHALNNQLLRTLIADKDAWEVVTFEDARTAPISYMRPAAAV

[2] = tested on: Escherichia coli; assay: Antibacterial activity against Escherichia coli ATCC 25922 assessed as bacterial growth inhibition by CLSI based broth microdilution method; assay type: functional
Procedure, shortened: (§1)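 CLSI broth microdilution determination of MIC.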

[3] = Displacement of fluorescent ligand from Escherichia coli LpxC measured after 30 mins by fluorescence anisotrophy assay
Procedure, shortened: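 Well mixes of 2 nM ligand C ± 12.5 nM E. coli LpxC; inhibitor two-fold dilutions 10 µM to […]; 30 min ambient, anisotropy 540/590 nm; % inhibition vs no-enzyme min; Hill fit for IC50; artifact correction at high concentrations.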

[4] = tested on: Klebsiella pneumoniae; assay: Antibacterial activity against Klebsiella pneumoniae ATCC 700603 assessed as bacterial growth inhibition by CLSI based broth microdilution method; assay type: functional; procedure, shortened: as §1
[5] = tested on: Pseudomonas aeruginosa; assay: Antibacterial activity against Pseudomonas aeruginosa PAO1 assessed as bacterial growth inhibition by CLSI based broth microdilution method; assay type: functional; procedure, shortened: as §1
[6] = Chemical stability of the compound; assay type: physicochemical
[7] = Solubility of the compound in 2.5% dextrose in sodium acetate buffer at pH 5; assay type: physicochemical
[8] = Protein binding in mouse plasma assessed as unbound fraction after 7 hrs by LC-MS/MS-based rapid equilibrium dialysis method; assay type: ADME, cell-free
Procedure, shortened: (§2)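 Rapid equilibrium dialysis: plasma spiked to 5 µM final, dialysed against PBS at 37 °C for 7 h with 400 rpm shaking; both chambers protein-precipitated with acetonitrile/0.1% formic acid containing carbutamide internal standard, quantified by LC-MS/MS. fu = buffer/sample peak area ratio; recovery accepted between 70 and 130%.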

[9] = Protein binding in rat plasma assessed as unbound fraction after 7 hrs by LC-MS/MS-based rapid equilibrium dialysis method; assay type: ADME, cell-free; procedure, shortened: as §2
[10] = tested on: Escherichia coli; assay: Antibacterial activity against Escherichia coli ARC6599 infected in cyclophosphamide-induced CD-1 mouse model of neutropenic thigh infection assessed as log10 reduction in CFU at 200 mg/kg, sc qd administered 2 hrs post-infection and measured after 24 hrs; assay type: functional
Procedure, shortened: (§3)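 Female CD-1 mice made neutropenic with cyclophosphamide IP, 150 mg/kg day -4 and 100 mg/kg day -1. Saline suspension from overnight plate, OD625 0.13, diluted; 100 µL i.m. into both rear thighs (actual 7.6×10^5 CFU/thigh). Dosing began 2 h post-infection, s.c. at 20 mL/kg in 5% DMSO plus 2.5% dextrose/20 mM acetate ([…]); 3 mice/group. Thighs harvested 26 h post-infection, homogenized in 2 mL saline, plated; mean and SD of log CFU.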

[11] = Observed clearance in mouse at 200 mg/kg, sc; assay type: ADME, organism-based; conditions: in vivo
[12] = tested on: Escherichia coli; assay: Antibacterial activity against Escherichia coli ARC6599 infected in sc dosed cyclophosphamide-induced CD-1 mouse model of neutropenic thigh infection assessed as reduction in CFU administered 2 hrs post-infection and measured after 24 hrs; assay type: functional, organism-based; procedure, shortened: as §3
[13] = AUC in mouse at 200 mg/kg, sc; assay type: ADME, organism-based; set-up: dose 200 mg/kg; conditions: in vivo
[14] = Volume of distribution at steady state in Sprague-Dawley rat at 90 mg/kg, iv administered as single bolus dose by HPLC analysis; assay type: ADME, organism-based; conditions: in vivo, read-out: Vdss
Procedure, shortened: (§4)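 Fasted male Sprague-Dawley rats given one IV tail-vein slow-push bolus of compound formulated at 90 mg/mL in 2.5% dextrose/20 mM acetate pH 5, 1 mL/kg; saphenous blood at selected times into K2EDTA for plasma.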

[15] = Cmax in mouse at 200 mg/kg, sc; assay type: ADME, organism-based; set-up: route subcutaneous, dose 200 mg/kg; conditions: in vivo
[16] = Clearance in Sprague-Dawley rat at 90 mg/kg, iv administered as single bolus dose by HPLC analysis; assay type: ADME, organism-based; conditions: in vivo; procedure, shortened: as §4
[17] = biological target: Acetylcholinesterase (Homo sapiens, UniProt P22303); assay: Inhibition of human AchE expressed in HEK293 cells using acetylthiocholine as substrate by Ellman's method
Sequence of Acetylcholinesterase (P22303 whole entry): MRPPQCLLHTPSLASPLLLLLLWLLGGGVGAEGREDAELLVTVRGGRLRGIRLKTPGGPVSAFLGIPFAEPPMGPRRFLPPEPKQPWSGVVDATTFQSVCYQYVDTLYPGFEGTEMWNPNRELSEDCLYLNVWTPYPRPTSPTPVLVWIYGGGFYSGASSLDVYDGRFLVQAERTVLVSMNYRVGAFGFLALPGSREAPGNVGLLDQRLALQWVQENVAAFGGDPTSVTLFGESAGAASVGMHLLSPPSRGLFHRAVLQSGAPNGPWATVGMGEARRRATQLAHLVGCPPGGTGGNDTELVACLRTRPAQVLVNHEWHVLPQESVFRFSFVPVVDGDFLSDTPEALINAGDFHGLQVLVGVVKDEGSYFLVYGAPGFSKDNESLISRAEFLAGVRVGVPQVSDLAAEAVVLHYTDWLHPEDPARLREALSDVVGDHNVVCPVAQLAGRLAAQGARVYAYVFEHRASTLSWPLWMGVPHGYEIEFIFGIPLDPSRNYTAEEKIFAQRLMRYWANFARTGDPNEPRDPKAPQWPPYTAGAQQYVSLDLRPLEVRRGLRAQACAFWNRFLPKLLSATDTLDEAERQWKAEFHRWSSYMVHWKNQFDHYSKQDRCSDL
Procedure, shortened: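 Purified recombinant enzyme in 0.1 M sodium phosphate pH 7.4 with 0.01% Triton X-100. Two-fold inhibitor dilutions from 300 µM to 0.29 µM plus zero, each held at 3% DMSO. Acetylthiocholine and Ellman's reagent added as a solution of 1.2 mM each; reaction started with 0.006 U/mL enzyme solution. A412 read every minute for 1 h, with a no-enzyme blank subtracted. Initial slopes give % inhibition; IC50 from a Hill-equation fit.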

[18] = tested on: Escherichia coli; assay: Antibacterial activity against Escherichia coli ARC6599 infected in cyclophosphamide-induced CD-1 mouse model of neutropenic thigh infection assessed as log10 reduction in CFU at 200 mg/kg, sc bid administered 2 hrs post-infection and measured after 24 hrs; assay type: functional; procedure, shortened: as §3
[19] = Ratio of fAUC in mouse at 200 mg/kg, sc to MIC for antibacterial activity against Escherichia coli ARC6599 infected in cyclophosphamide-induced CD-1 mouse model of neutropenic thigh infection; assay type: ADME, organism-based; conditions: in vivo
[20] = Volume of distribution in mouse at 200 mg/kg, sc; assay type: ADME, organism-based; conditions: in vivo

Compound	IC50 [1] [µM]	MIC [2] [mg/L]	IC50 [3] [µM]	also measured
O=CN(O)C(CO)Cn1nnc2cc(C#Cc3ccc(CN4CCOCC4)cc3)ccc21 (stereo not drawn)	0.061	2 (≈ 4.59 µM)	0.042	
O=CN(O)CCn1cnc2cc(C#Cc3ccc(CN4CCOCC4)cc3)ccc21	1.1	16 (≈ 39.6 µM)	0.082	
O=CN(O)CCn1ncc2cc(C#Cc3ccc(CN4CCOCC4)cc3)ccc21	0.064	4 (≈ 9.89 µM)	0.028	
O=CN(O)CCc1nnc2cc(C#Cc3ccc(CN4CCOCC4)cc3)ccn12	0.28	16 (≈ 39.5 µM)	0.054	
O=C(CNC(=O)c1ccc(C#Cc2ccc(CN3CCOCC3)cc2)cc1)NO	0.063	16 (≈ 40.7 µM)	0.021	MIC [4]: > 64 mg/L; MIC [5]: 64 mg/L (≈ 163 µM)
O=CN(O)CCn1ccc2cc(C#Cc3ccc(CN4CCOCC4)cc3)ncc21	1	64 (≈ 158 µM)	0.74	
O=CN(O)CCCc1ccc(C#Cc2ccc(CN3CCOCC3)cc2)cc1	0.063	32 (≈ 84.6 µM)	0.021	
CS[C@@H](Cn1nnc2cc(C#Cc3ccc(CN4CC5(C4)C[S+]([O-])C5)cc3)ccc21)N(O)C=O.O=C(O)C(F)(F)F				solubility [7]: > 200 mg/mL
O=CN(O)CCn1nnc2cc(C#Cc3ccc(CN4CCOCC4)cc3)ccc21	0.044	4 (≈ 9.87 µM)	0.02	
CCOC(Cn1nnc2cc(C#Cc3ccc(CN4CCOCC4)cc3)ccc21)N(O)C=O (stereo not drawn)	0.041	2 (≈ 4.45 µM)	0.022	Stabilty [6]: Unstable
C[C@@H](O)[C@H](NC(=O)c1ccc(C#Cc2ccc(CN3CCOCC3)cc2)cc1)C(=O)NO		0.13 (≈ 0.297 µM)	< 0.01	MIC [4]: 2 mg/L (≈ 4.57 µM); MIC [5]: 1 mg/L (≈ 2.29 µM)
O=CN(O)CCn1ccc2nc(C#Cc3ccc(CN4CCOCC4)cc3)ccc21	1	32 (≈ 79.1 µM)	0.17	
CS[C@@H](Cn1nnc2cc(C#Cc3ccc(CN4CCOCC4)cc3)ccc21)N(O)C=O	< 0.001	0.13 (≈ 0.288 µM)	< 0.01	fraction unbound at 7 h [8]: 0.09; fraction unbound at 7 h [9]: 0.03; MIC [4]: 4 mg/L (≈ 8.86 µM); MIC [5]: 4 mg/L (≈ 8.86 µM); Activity [10]: 2 log10CFU; CL [11]: 4.8 L/h/kg; Activity [12]: Dose-dependent effect; AUC [13]: 34.8 µg·h/mL; Vd [14]: 0.58 L/kg; Cmax [15]: 21.5 µg/mL; clearance [16]: 2 L/h/kg; IC50 [17]: 3.5 µM; Activity [18]: >3.2 log10CFU; fAUC/MIC [19]: 104; Vd [20]: 10.1 L/kg
O=CN(O)CCN1C(=O)Cc2cc(C#Cc3ccc(CN4CCOCC4)cc3)ccc21	0.17	4 (≈ 9.54 µM)	0.025	
O=CN(O)CCn1ccc2cc(C#Cc3ccc(CN4CCOCC4)cc3)ccc21	0.045	2 (≈ 4.96 µM)	0.01	

Continued, in another order:

IC50 [1] [µM]	MIC [2] [mg/L]	IC50 [3] [µM]	Compound	also measured
0.037	4 (≈ 9.87 µM)	0.015	O=CN(O)CCc1nnn2cc(C#Cc3ccc(CN4CCOCC4)cc3)ccc12	
0.0025	1	< 0.01	CC[C@@H]([C@@H](CC(C)O)c1n[nH]c2cc(C#Cc3ccc(CN4CCOCC4)cc3)ccc12)N(O)C=O (mixture of isomers)	MIC [4]: 32 mg/L; MIC [5]: 16 mg/L
0.0054	0.5 (≈ 1.07 µM)	< 0.01	CCSC(Cn1nnc2cc(C#Cc3ccc(CN4CCOCC4)cc3)ccc21)N(O)C=O (stereo not drawn)	
0.0013	0.25 (≈ 0.554 µM)	< 0.01	CSC(Cn1nnc2cc(C#Cc3ccc(CN4CCOCC4)cc3)ccc21)N(O)C=O (stereo not drawn)	
0.0073	0.25 (≈ 0.574 µM)	< 0.01	COC(Cn1nnc2cc(C#Cc3ccc(CN4CCOCC4)cc3)ccc21)N(O)C=O (stereo not drawn)	Stabilty [6]: Unstable
0.0024	1 (≈ 2.31 µM)	< 0.01	CCC(Cn1nnc2cc(C#Cc3ccc(CN4CCOCC4)cc3)ccc21)N(O)C=O (stereo not drawn)	
0.021	4 (≈ 8.86 µM)	0.041	CS[C@H](Cn1nnc2cc(C#Cc3ccc(CN4CCOCC4)cc3)ccc21)N(O)C=O	
0.01	4 (≈ 9.25 µM)	0.019	CCC(Cc1n[nH]c2cc(C#Cc3ccc(CN4CCOCC4)cc3)ccc12)N(O)C=O (stereo not drawn)	MIC [4]: > 64 mg/L; MIC [5]: > 64 mg/L
0.014	2 (≈ 4.77 µM)		CC(Cn1nnc2cc(C#Cc3ccc(CN4CCOCC4)cc3)ccc21)N(O)C=O (stereo not drawn)	
